Most compounds without a hit are left out; they make up all but 1.7% or so of the library.
HCV core dimer: HCV core protein dimerization inhibition | inhibition, % at 5 µM | hit rate 0.33% among 300,000 | TR-FRET GST/Flag-core106 dimerization, 1536-well;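 active = inhibition above the mean of all tested compounds plus 3 SD, set per screening campaign, cut at about 45% in these data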
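System: GST/Flag-tagged HCV core106 proteins. Incubation: compound-protein-antibody incubation 4 h at 22.5 °C. Technique: HTRF with 340 nm excitation, 617/671 nm emission. Medium: KF-containing HEPES buffer, pH 7.45, DTT, CHAPS, BSA. Read-out: inhibition (%) from 671 over 617 nm ratio. Also added: Eu(K)-anti-GST 90 ng/mL plus XL665-anti-Flag 1 µg/mL.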
ZTA counter: counter-screen for EBNA-1 inhibitors: inhibitors of Epstein-Barr virus ZTA; ZTA-DNA binding, fluorescence polarization; inhibition, % at 11 µM; hit rate 0.15% among 320,000; in the data active = inhibition above about 33%
Target sequence (P03206 whole entry, looked up): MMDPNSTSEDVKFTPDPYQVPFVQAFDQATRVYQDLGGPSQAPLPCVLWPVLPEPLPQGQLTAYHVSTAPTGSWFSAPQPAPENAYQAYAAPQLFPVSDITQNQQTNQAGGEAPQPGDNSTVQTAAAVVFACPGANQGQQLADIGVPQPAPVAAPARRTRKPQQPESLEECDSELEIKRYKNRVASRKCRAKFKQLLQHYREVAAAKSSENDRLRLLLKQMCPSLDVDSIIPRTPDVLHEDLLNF
PP1 inh: counter-screen for PP5 inhibitors: inhibitors of human PP1-alpha. purified PP1alpha, OMFP fluorescence. inhibition, % at 6.7 µM. hit rate 0.9% among 320,000;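 active = inhibition above the mean inhibition of all tested compounds plus 3 SD, computed separately for each screening campaign, cut at about 15% in these data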
Target sequence (P62136 whole entry, looked up): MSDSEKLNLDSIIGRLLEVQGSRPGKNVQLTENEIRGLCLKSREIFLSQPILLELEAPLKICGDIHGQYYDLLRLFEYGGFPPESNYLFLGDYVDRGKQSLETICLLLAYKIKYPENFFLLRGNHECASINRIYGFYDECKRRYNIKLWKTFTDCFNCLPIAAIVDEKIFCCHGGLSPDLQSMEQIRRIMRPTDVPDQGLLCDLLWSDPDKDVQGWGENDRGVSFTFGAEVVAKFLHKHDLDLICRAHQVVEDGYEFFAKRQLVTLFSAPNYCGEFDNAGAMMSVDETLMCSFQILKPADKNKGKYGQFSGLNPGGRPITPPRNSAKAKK
EBNA-1 inh: blocks EBNA-1 binding to DNA. EBNA-1 DNA binding, fluorescence polarization. inhibition, % at 14.8 µM. hit rate 0.34% among 300,000. AID 1950; in the data active = inhibition above about 28%
PP5 inh: inhibitors of human protein phosphatase 5 (PP5). P53041. purified PP5c, OMFP substrate fluorescence. inhibition, % at 6.7 µM. hit rate 0.18% among 320,000;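 active = inhibition above the campaign's mean inhibition across all tested compounds plus 3 SD, cut at about 9.5% in these data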;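 also: 0% = DMSO only and 100% = 100 µM cantharidin control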
PP1 confirm: confirmation of human PP1 phosphatase inhibitors; shares compounds with PP1 inh; purified PP1alpha, OMFP substrate fluorescence; inhibition, % at 6.7 µM; hit rate 52% among 1,900; AID 2358;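 active = mean PP1 inhibition above a set limit taken from the earlier primary screen, cut at about 15% in these data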
PP5 inh counter: inhibits human PP5 phosphatase in PP1 counter-screen. shares compounds with PP1 inh. purified PP5c, OMFP fluorescence. inhibition, % at 6.7 µM. hit rate 4% among 1,900. AID 2360;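 active = mean PP5 inhibition over triplicate wells above about 9.5% taken from the earlier PP1 screen, limit read from the data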
* = called active by the depositor; x = no result given.

SMILES | HCV core dimer | ZTA counter | PP1 inh | EBNA-1 inh | PP5 inh | PP1 confirm | PP5 inh counter
Cc1cccc(C(=O)N=c2c(C#N)cc3c(=O)n4cccc(C)c4nc3n2Cc2ccco2)c1 | 60* | -5 | 25* | 4 | 3 | 7 | -1
N#CC(C#N)=C1NC(N)=C(C#N)C(c2ccccc2)=C1C#N | 22 | 12 | 5 | -16 | 2 | x | x
COc1cnc(-c2ccccn2)nc1Sc1c(Cl)cccc1Cl | 6 | 0 | 50* | 3 | 5 | 41* | 1
Cc1c(C(=O)N(C)CCCCN2CCOCC2)oc2c(F)cccc12 | 9 | 13 | -3 | 1 | 0 | x | x
O=c1[nH]c(CN2CCc3ccccc32)nc2scc(-c3cccs3)c12 | 48* | -11 | 19* | 8 | -1 | 13 | -1
O=C(O)C1Nc2ccc(OC(F)(F)F)cc2C2C=CCC12 (stereo not given) | 0 | 3 | 22* | 3 | -1 | 4 | -1
CCOC(=O)C1CCCN(c2nc3ccccc3nc2C(C#N)C(=O)OCC)C1 (stereo not given) | 9 | -8 | 21* | -1 | 4 | 1 | 1
O=C(O)C1C2CCC(O2)C1C(=O)NCCC1=CCCCC1 (stereo not given) | -3 | 7 | 61* | -12 | 69* | 31* | 41*
O=C(OCC(=O)N1CCN(C(=O)c2ccco2)CC1)c1cc(-c2ccco2)nc2ccccc12 | 68* | 2 | 22* | 9 | 2 | 13 | -5
COc1cccc(NC(=O)Cn2nnc(C(=O)Nc3cc(Cl)ccc3OC)c2N)c1 | 30 | -9 | 18* | 8 | 0 | 19* | -2
Cc1ccc(NC(=O)C2Cc3ccccc3CN2C(=O)c2ccco2)cc1S(=O)(=O)N(C)C (stereo not given) | 7 | -9 | 4 | -11 | 4 | x | x
c1ccc(CCNc2nc(-c3ccccn3)nc3ccccc23)cc1 | 9 | -9 | 29* | 1 | 4 | 50* | -4
CC1CCN(S(=O)(=O)c2ccc(C(=O)Nc3nnc(-c4ccncc4)o3)cc2)CC1 | -4 | 9 | 14 | -9 | 1 | x | x
Cc1cc2sc3ccccc3c(=O)c2c(C)c1O | 13 | 17 | -1 | 8 | 0 | x | x
O=C(Cn1ncc2c3ccccc3n(Cc3ccc(Cl)cc3)c2c1=O)NCCCN1CCCC1=O | 0 | -1 | 2 | -10 | 1 | x | x
Cc1cc(SC(C)C(=O)O)nc2ccccc12 (stereo not given) | -2 | 8 | -2 | 3 | 2 | x | x
O=C(NC1=NCCS1)C1CCN(S(=O)(=O)c2ccccc2C(F)(F)F)CC1 | x | -9 | -5 | x | 1 | x | x
CCC(NS(=O)(=O)c1ccc(OC)cc1)C(=O)NCCc1ccccc1 (stereo not given) | 7 | 20 | -4 | 7 | 1 | x | x
COc1ccc(C[C@H]2CN3C(=NC[C@@H]3Cc3ccccc3)N2CCNC(=O)c2ccc(C)c(Br)c2)cc1 | -16 | -16 | 22* | 2 | -1 | -7 | -2
Cc1cc(NC(=O)CSc2nc(-c3ccccc3)cs2)no1 | 0 | 0 | -1 | -5 | 5 | x | x
CC(=O)c1ccc(NC(=O)N[C@@H](CC(C)C)C(=O)O)cc1 | 0 | 1 | 18* | -9 | -3 | -4 | -1
CCN(Cc1ccccc1)S(=O)(=O)c1ccc(C(=O)N(CCCN(C)C)c2nc3c(C)c(C)ccc3s2)cc1 | -2 | 6 | 19* | 1 | 5 | -3 | 3
CSc1ccc(C2C(C(=O)c3ccco3)=C(O)C(=O)N2c2nnc(SC)s2)cc1 (stereo not given) | 28 | 4 | 20* | 3 | -1 | 16* | -5
Cc1ccc2nc(C)cc(C(=O)OCC(=O)c3ccc(Cl)c([N+](=O)[O-])c3)c2c1 | 39 | 1 | 3 | 4 | -1 | x | x
Cc1[nH]n(C(N)=S)c(=O)c1N=Nc1cccc(C(F)(F)F)c1 | 2 | -1 | 2 | -7 | 8 | x | x
SMILES | HCV core dimer | ZTA counter | PP1 inh | EBNA-1 inh | PP5 inh | PP1 confirm | PP5 inh counter
Cc1cc(NC(=O)CSc2nnc(-c3ccncc3)n2C)n(-c2ccccc2)n1 | -2 | 1 | -4 | -13 | 3 | x | x
O=C1C(=O)N(CCN2CCOCC2)C(c2ccccc2F)/C1=C(\O)c1ccc(S(=O)(=O)N2CCOCC2)cc1 (stereo not given) | 2 | 0 | -4 | 1 | 0 | x | x
NC(=O)CC(NC(=O)Cc1ccc(Br)cc1)c1ccc(N2CCC(Cc3ccccc3)CC2)c([N+](=O)[O-])c1 (stereo not given) | 8 | 5 | 23* | 19 | 0 | 10 | -6
NC(=O)c1ccc(N=Nc2c(-c3ccccc3)[nH]n(-c3ccccc3)c2=O)cc1 | -4 | 12 | -2 | -7 | 2 | x | x
N#Cc1ccc(OCC(=O)Nc2ccc3[nH]c(=O)[nH]c3c2)cc1 | -3 | -1 | -3 | -6 | -1 | x | x
COc1ccc(C[C@H]2CN3C(=NC[C@@H]3Cc3ccc(O)cc3)N2C[C@H](C)NC(=O)c2ccc(C)c(Br)c2)cc1 | -11 | -7 | 18* | 2 | 3 | 10 | -4
O=C(Nc1ccc(N2CCCC2)cc1)c1ccccc1[N+](=O)[O-] | 12 | 0 | 19* | -11 | 1 | -4 | -2
CCN(CC)C(=O)Cn1cc(S(=O)(=O)CC(=O)Nc2ccc(F)cc2)c2ccccc21 | -1 | -3 | 0 | -6 | 0 | x | x
O=C(NCc1ccccc1)c1nc2c(nnn2Cc2cccc(Cl)c2)c(=O)[nH]1 | 5 | 18 | 21* | 10 | -3 | 14 | -3
CN(C)CCOCCOc1ccccc1-c1ccccc1 | -2 | 4 | -4 | -6 | 6 | x | x
Cc1nnc(NC(=O)c2ccc(S(=O)(=O)N3CC(C)CC(C)C3)cc2)o1 (stereo not given) | -3 | 10 | 22* | 16 | 1 | 8 | 0
Cc1cccnc1Nc1nc(-c2ccccn2)cs1 | -2 | -6 | 28* | -1 | 6 | 36* | 5
O=C(O)C1C2CCC(O2)C1C(=O)Nc1ccc(F)c(Cl)c1 (stereo not given) | 0 | 2 | 66* | -3 | 71* | 10 | 19*
CCOC(=O)c1cc(S(=O)(=O)NCC2CCN(Cc3cccc(C)c3)CC2)cn1C | 3 | -6 | -1 | 1 | -1 | x | x
Cc1cccc(C(=O)N[C@H](C(=O)Nc2cccc(S(=O)(=O)N3CCCC3)c2)C(C)C)c1 | 2 | -3 | -1 | 4 | 3 | x | x
O=C(COC(=O)/C=C/c1ccc(F)cc1)Nc1nnc(-c2ccccc2)o1 | x | -6 | 18* | x | 4 | 28* | -8
Cc1ccc(Cl)cc1NC(=O)c1cccc(OC(F)F)c1 | -5 | -14 | 1 | -8 | 3 | x | x
CN1CCN(S(=O)(=O)c2cccc(C(=O)Oc3ccc(Br)cc3F)c2)CC1 | 8 | 0 | 34* | 0 | -1 | -2 | -4
COc1ccccc1OCCCC(=O)Nc1nnc(C2CCCO2)s1 (stereo not given) | 1 | 7 | 2 | -3 | 2 | x | x

Screening data (PubChem)
